The values below come from ChEMBL document CHEMBL3414544, “PAINS in the assay: chemical mechanisms of assay interference and promiscuous enzymatic inhibition observed during a sulfhydryl-scavenging HTS” (J Med Chem, 2015).

The source made the active and inactive calls. Unless noted, no cut-off for these calls is given here.

The target in data set [1] is Histone acetyltransferase GCN5 (Saccharomyces cerevisiae S288c, UniProt Q03330). The data set can be described thus: Inhibition of yeast histone acetyltransferase Gcn5-Ada2-Ada3 complex using tetramer and [3H]-acetyl-CoA assessed as acetate incorporation after 30 mins by liquid scintillation counting. The following applies: read-out: IC50.
Data set [2] in a line: Fluorescence quenching in HTS buffer with 20 uM 7-diethylamino-3-(4'-maleimidyl-phenyl)-4-methylcoumarin assessed as fluorescence signal reduction at 10 uM after 10 mins. It counts as physicochemical.
Data set [3] is described as follows: Chemical stability of the compound in HTS buffer assessed as GSH adduct formation by UPLC-MS analysis. It counts as physicochemical. The procedure, abridged:
(§1)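 Compound (typically 0.5 mM final) incubated in HTS buffer (pH 8.0) for 5, 15 or 30 min, then reduced glutathione added (2 equiv per 1 equiv compound); aliquots analysed by UPLC–MS (BEH C18 column, ELS and 254 nm traces) 5 min after GSH addition, and the same sample re-analysed 15 min later. HTS-like conditions but 5% DMSO, no detergent.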

The target in data set [4] is T1, Histone acetyltransferase RTT109 (Saccharomyces cerevisiae (strain ATCC 204508 / S288c) (Baker's yeast)) (UniProt Q07794).
T1 sequence (whole entry): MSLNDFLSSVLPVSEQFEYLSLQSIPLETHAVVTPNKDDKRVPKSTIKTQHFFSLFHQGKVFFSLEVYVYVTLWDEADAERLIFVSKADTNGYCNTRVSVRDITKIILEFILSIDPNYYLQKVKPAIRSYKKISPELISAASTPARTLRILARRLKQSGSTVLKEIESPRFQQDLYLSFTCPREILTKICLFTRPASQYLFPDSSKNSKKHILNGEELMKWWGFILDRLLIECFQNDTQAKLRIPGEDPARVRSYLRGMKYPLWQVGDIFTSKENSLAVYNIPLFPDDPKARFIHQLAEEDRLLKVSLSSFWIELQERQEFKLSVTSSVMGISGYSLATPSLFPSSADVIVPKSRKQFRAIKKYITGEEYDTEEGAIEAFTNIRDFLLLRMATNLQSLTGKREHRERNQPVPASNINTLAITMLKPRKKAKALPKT
The data set can be described thus: Inhibition of Vps75-stimulated recombinant Saccharomyces cerevisiae histone acetyltransferase Rtt109 assessed as H3K56 acetylated product at […] after 45 mins by Slot bolt inhibiton assay.

For data set [5], the target named is T2, Histone acetyltransferase p300 (Homo sapiens, UniProt Q09472). The data set can be described thus: Inhibition of recombinant histone acetyltransferase p300 (unknown origin) using dH3-H4 tetramer and [3H]-acetyl-CoA assessed as acetate incorporation after 5 mins by liquid scintillation counting in presence of 1 mM DTT.
The target in data set [6] is T3, Lupus La protein (Homo sapiens) (UniProt P05455).
T3 sequence (whole entry): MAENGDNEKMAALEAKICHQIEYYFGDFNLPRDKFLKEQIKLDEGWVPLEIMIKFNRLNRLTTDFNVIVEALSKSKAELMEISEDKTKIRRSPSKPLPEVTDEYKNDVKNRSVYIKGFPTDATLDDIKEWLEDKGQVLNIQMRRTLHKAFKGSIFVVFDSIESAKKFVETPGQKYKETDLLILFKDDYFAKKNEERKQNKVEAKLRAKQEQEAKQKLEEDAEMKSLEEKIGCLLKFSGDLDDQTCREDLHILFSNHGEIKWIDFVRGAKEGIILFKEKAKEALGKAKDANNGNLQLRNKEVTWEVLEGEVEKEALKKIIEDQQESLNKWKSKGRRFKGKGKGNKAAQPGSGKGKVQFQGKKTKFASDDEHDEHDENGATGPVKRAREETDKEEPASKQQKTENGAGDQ
The data set can be described thus: Induction of thiol reactivity with La protein (unknown origin) using […] assessed as protein reactivity by ALARM NMR. The procedure, abridged: (§2)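 ALARM NMR with recombinant La antigen expressed in E. coli Rosetta, 15N-labelled and 13C-labelled at Leu/Ile δ-methyl and Val γ-methyl groups; protein pre-reduced with 20 mM DTT then dialysed DTT-free under N2.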

Data set [7] can be described thus: Fluorescence quenching in HTS buffer with […] CoA assessed as fluorescence signal reduction at 10 uM after 10 mins. It counts as physicochemical.
For data set [8], the target named is T3, Lupus La protein (Homo sapiens). The data set can be described thus: Induction of thiol reactivity with La protein (unknown origin) using […] assessed as protein reactivity by ALARM NMR in presence of 20 mM DTT. The procedure, abridged: as §2
The nature of data set [9]: Fluorescence quenching in HTS buffer assessed as fluorescence signal reduction at 10 uM after 10 mins. The format is physicochemical.
Data set [10] deals with T1, Histone acetyltransferase RTT109 (Saccharomyces cerevisiae (strain ATCC 204508 / S288c) (Baker's yeast)). The data set can be described thus: Inhibition of Vps75-stimulated recombinant Saccharomyces cerevisiae histone acetyltransferase Rtt109 using [3H]-acetyl-CoA assessed as acetate incorporation […] by liquid scintillation counting in presence of 1 mM DTT.
For data set [11], the target named is T4, Histone acetyltransferase RTT109 (Saccharomyces cerevisiae (strain ATCC 204508 / S288c) (Baker's yeast), UniProt Q07794).
T4 sequence (Q07794 whole entry): T1 sequence (whole entry)
The data set can be described thus: Inhibition of Vps75-stimulated recombinant Saccharomyces cerevisiae histone acetyltransferase Rtt109 using Asf1-dH3-H4 as substrate assessed as coenzyme A production after 45 mins by CPM based HTS assay. The procedure, abridged:
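Recombinant Rtt109–Vps75 at 50 nM, with Asf1–dH3–H4 as substrate and acetyl-CoA as acetyl donor. Buffer contained freshly prepared 0.01% Triton X-100. The CoA product was detected by fluorescence of its CPM adduct. Plates had Z′ ≥0.5. IC50 came from a four-parameter variable-slope fit.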

The target in data set [12] is T4, Histone acetyltransferase RTT109. The data set can be described thus: Inhibition of Vps75-stimulated recombinant Saccharomyces cerevisiae histone acetyltransferase Rtt109 using [3H]-acetyl-CoA assessed as acetate incorporation after 30 mins by liquid scintillation counting. Conditions: read-out: IC50.
The nature of data set [13]: Fluorescence quenching assessed as fluorescence signal reduction at 10 uM after 10 mins. It counts as physicochemical. The procedure, abridged:
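CPM (20 μM final) and CoA (5 μM final) reacted to completion in assay buffer (stable plateau, usually ~5 min); adduct solution added to wells preplated with compound; shaken 5 min, equilibrated 5 min at room temperature; fluorescence intensity read as percent signal reduction versus DMSO controls. Flagged as quencher at >20% signal reduction at 10 μM final compound.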

Data set [14] has as its target Histone acetyltransferase GCN5 (Saccharomyces cerevisiae S288c) (UniProt Q03330). The data set can be described thus: Inhibition of yeast histone acetyltransferase Gcn5-Ada2-Ada3 complex using tetramer and [3H]-acetyl-CoA assessed as acetate incorporation […] by liquid scintillation counting in presence of 1 mM DTT.
For data set [15], the target named is T1, Histone acetyltransferase RTT109 (Saccharomyces cerevisiae (strain ATCC 204508 / S288c) (Baker's yeast)). The data set can be described thus: Inhibition of Vps75-stimulated recombinant Saccharomyces cerevisiae histone acetyltransferase Rtt109 assessed as H3K27 acetylated product at […] after 45 mins by Slot bolt inhibiton assay.
The target of data set [16] is T2, Histone acetyltransferase p300. The data set can be described thus: Inhibition of recombinant histone acetyltransferase p300 (unknown origin) using dH3-H4 tetramer and [3H]-acetyl-CoA assessed as acetate incorporation […] by liquid scintillation counting. The following applies: read-out: IC50.
Data set [17] is described as follows: Chemical stability of the compound in HTS buffer assessed as GSH adduct formation measured as retention time after 5 mins by UPLC-MS analysis. It counts as physicochemical. In a few lines:
as §1

Data set [18] can be described thus: Chemical stability of the compound in HTS buffer assessed as GSH adduct formation measured as retention time after 15 mins by UPLC-MS analysis. It counts as physicochemical. The following applies: 0.25 h. The procedure, abridged: as §1

T2 sequence (Q09472 whole entry): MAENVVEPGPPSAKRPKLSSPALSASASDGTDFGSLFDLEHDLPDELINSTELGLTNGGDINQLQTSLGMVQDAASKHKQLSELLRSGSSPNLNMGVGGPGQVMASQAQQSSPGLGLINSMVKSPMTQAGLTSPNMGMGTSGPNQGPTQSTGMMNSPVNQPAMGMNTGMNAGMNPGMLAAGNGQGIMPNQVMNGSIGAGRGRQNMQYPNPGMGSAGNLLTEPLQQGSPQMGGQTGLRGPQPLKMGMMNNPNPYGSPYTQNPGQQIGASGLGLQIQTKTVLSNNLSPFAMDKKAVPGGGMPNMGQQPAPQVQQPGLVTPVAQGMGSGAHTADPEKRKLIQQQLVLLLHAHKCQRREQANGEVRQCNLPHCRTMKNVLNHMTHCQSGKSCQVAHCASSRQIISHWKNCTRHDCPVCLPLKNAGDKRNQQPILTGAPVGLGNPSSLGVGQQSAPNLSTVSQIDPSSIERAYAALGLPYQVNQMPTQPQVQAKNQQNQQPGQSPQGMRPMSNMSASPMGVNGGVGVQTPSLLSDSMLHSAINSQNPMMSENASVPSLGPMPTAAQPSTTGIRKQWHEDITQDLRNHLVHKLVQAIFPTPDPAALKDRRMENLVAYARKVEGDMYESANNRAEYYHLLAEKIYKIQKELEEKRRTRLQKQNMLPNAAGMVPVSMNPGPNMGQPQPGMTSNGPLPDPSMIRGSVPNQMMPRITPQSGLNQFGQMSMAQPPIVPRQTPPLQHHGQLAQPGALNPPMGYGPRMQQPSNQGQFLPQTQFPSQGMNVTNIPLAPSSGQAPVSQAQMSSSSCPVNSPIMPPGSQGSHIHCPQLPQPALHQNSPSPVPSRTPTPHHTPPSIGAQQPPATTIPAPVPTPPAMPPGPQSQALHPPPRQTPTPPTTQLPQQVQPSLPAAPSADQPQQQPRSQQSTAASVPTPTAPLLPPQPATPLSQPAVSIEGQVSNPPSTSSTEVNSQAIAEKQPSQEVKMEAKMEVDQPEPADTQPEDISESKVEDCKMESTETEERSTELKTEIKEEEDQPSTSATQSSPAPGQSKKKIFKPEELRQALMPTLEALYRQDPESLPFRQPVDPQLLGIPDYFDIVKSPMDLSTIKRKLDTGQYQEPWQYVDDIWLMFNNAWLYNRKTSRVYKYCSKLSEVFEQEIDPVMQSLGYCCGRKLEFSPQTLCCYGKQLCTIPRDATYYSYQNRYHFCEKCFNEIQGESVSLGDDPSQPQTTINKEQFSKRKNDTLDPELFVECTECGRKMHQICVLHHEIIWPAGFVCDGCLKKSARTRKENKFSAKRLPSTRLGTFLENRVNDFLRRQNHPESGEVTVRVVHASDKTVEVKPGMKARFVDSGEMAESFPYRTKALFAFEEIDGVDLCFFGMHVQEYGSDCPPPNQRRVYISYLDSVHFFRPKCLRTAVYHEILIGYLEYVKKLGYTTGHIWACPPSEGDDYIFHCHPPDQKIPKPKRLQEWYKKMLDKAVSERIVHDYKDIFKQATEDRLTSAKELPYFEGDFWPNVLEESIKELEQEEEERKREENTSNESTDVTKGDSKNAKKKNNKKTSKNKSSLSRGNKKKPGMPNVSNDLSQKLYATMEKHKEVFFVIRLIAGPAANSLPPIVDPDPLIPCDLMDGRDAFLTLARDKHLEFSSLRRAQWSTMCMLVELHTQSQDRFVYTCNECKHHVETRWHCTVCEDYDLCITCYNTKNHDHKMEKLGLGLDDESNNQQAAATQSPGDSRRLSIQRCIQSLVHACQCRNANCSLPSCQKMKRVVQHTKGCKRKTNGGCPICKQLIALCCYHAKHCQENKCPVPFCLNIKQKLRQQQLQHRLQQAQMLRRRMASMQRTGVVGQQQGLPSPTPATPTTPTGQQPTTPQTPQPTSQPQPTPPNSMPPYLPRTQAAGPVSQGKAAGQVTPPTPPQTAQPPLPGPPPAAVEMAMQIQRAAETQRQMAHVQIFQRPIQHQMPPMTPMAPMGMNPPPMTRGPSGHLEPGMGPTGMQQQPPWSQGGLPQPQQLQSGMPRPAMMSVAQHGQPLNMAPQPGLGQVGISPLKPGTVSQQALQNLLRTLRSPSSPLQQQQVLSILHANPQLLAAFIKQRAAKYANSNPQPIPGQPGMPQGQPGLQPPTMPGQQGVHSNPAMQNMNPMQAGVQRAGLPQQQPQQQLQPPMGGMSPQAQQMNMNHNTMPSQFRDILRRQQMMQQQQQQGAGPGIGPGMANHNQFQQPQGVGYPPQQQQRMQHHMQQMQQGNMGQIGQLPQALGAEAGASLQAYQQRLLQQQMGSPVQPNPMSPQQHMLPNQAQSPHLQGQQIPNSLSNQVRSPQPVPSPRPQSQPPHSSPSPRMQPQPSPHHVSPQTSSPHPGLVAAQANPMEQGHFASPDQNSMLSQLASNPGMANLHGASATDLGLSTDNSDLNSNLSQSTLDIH
Chain of Histone acetyltransferase GCN5 (Q03330 whole entry): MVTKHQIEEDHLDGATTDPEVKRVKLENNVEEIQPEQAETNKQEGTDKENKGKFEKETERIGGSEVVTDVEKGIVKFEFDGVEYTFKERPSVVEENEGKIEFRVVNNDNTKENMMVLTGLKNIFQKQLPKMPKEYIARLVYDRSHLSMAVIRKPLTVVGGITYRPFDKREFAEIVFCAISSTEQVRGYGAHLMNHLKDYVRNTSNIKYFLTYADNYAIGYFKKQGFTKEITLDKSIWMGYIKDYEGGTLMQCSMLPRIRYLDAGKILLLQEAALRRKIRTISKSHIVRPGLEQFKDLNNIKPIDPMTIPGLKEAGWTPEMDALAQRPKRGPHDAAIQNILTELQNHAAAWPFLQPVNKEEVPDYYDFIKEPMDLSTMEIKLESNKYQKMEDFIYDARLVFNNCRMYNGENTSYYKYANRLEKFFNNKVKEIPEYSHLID
Chain of Histone acetyltransferase GCN5 (Saccharomyces cerevisiae S288c) (Q03330 whole entry): as above

As to `O=C1CC(Sc2nnc(-c3ccccc3O)o2)C(=O)N1c1ccc(Br)cc1` (configuration not stated), the IC50 – broadly, the concentration that inhibits the measured activity by half – in data set [1] was 27000 nM; in [11] (read-out: IC50), 15000 nM; in [12], 3900 nM; in data set [16] it was 3700 nM. In addition, the Activity result in data set [2], in data set [7], in data set [9] and in [13] was “Not Active” throughout. Further, in [3], the Stability result is “Unstable”. In addition, the result in data set [4], in data set [5], in [6], in data set [10], in data set [14] and in data set [15] was Active. In addition, in data set [8], the result was inactive.

`O=C(O)CCSc1cc(NS(=O)(=O)c2ccc(Br)cc2)c2ccccc2c1O`: the IC50 in [1] is 650 nM; in data set [11], “Not Active”; in data set [12] it was 520 nM; in data set [16] it was 1000 nM. The Activity result in [2] was “Active”; in [7] it was “Not Active”; in [9] it was “Not Active”; in data set [13] it was “Not Active”. In addition, the Retention_time was determined as 3.67 min in data set [17] and 3.28 min in data set [18]. Also, the result in data set [5], in [6] and in data set [14] was Active. Besides, in data set [8], the result was inactive.

For `O=S(=O)(Nc1cc(Cl)c(O)c2ccccc12)c1ccc(Br)cc1`, the IC50 in data set [1] is 1200 nM; in data set [11] (read-out: IC50) it was 2500 nM; in data set [12] it was 1600 nM; in data set [16], 1800 nM. Also, the Activity result in [2], in [7], in [9] and in [13] was “Not Active” in each case. Moreover, the Retention_time is recorded as 3.65 min in data set [17] and 3.28 min in data set [18]. Besides, the outcome in [4], in data set [5], in data set [10], in [14] and in data set [15] was Active.

Turning to `CNc1nc(-c2ccccc2)[n+](-c2ccccc2)s1.[Cl-]`, the IC50 amounted to 7500 nM in [1] and 1900 nM in data set [16]. Also, the Activity result in [2], in data set [7], in [9] and in data set [13] was “Not Active” each time. Also, the Stability entry in data set [3] is listed as “Unstable”. The result in data set [4], in data set [5], in data set [6], in [10], in [14] and in [15] was Active. Besides, the outcome in data set [8] was inactive.

As to `O=C(O)CSc1cc(NS(=O)(=O)c2ccc(C(=O)O)cc2)c2ccccc2c1O`, the IC50 in [1] was 1300 nM; in [11], “Not Active”; in data set [12], 150 nM; in data set [16], 660 nM. Besides, the Activity result is on record as “Active” in [2], “Not Active” in data set [7], “Not Active” in data set [9] and “Not Active” in [13]. Moreover, the Retention_time in [17] turned out to be 3.27 min; in data set [18], 3.28 min. Also, the result in [5] and in [14] was Active.

In the case of `O=S(=O)(Nc1cc(Sc2nnnn2-c2ccccc2)c(O)c2ccccc12)c1ccccc1`, the Activity result in data set [2], in [7], in [9] and in [13] was “Not Active” each time. The Retention_time is 3.4 min in data set [17] and 3.28 min in data set [18]. The outcome in data set [4], in [5], in [10], in [14] and in data set [15] was Active. In addition, in data set [16], the IC50 is 3100 nM.

For `O=C(O)c1ccc(-n2nnnc2SC2=CS(=O)(=O)c3ccccc32)cc1`, the IC50 was 11000 nM in data set [1], 8800 nM in data set [11] (read-out: IC50), 15000 nM in data set [12] and 7500 nM in data set [16]. Besides, the Activity result in [2], in [7], in [9] and in [13] was “Not Active” each time. In addition, the Stability result in data set [3] was “Unstable”. For the same compound, the outcome in data set [4], in data set [5], in data set [6], in data set [10], in data set [14] and in [15] was Active. Moreover, the outcome in data set [8] was inactive.

Turning to `O=S(=O)(Nc1cc(Sc2nc[nH]n2)c(O)c2ccccc12)c1ccc2ccccc2c1`, the results for the IC50 in data set [1] and in data set [16] were 2500 nM and 510 nM, respectively. Further, the Activity result in data set [2], in data set [7], in data set [9] and in [13] was “Not Active” each time. In addition, the Retention_time in data set [17] is 3.69 min; in data set [18] it was 3.28 min.
